Measured values from different studies.
Compare with care: the assays were run in different laboratories.

SMILES	cell line	test	setting	IC50
Cc1ncn2c(=O)n(C)nnc12	U-87 MG	cell growth or viability, resazurin	7 days	3000 nM
C=C(C)C(=O)Nc1ccc(-c2c(-c3ccc(Oc4nccc(C)n4)c(F)c3)c3c(N)ncnc3n2C)cc1	JMSU-1	cell growth or viability, ATP luminescence	96 h	1060 nM
CC1=C(O)C(=O)C=C2C1=CC=C1[C@@]2(C)CC[C@@]2(C)[C@@H]3C[C@](C)(C(=O)OCCCCCO)CC[C@]3(C)CC[C@]12C	AGS	cell growth or viability, MTT	48 h	430 nM
COc1cccc2c1C(=O)c1c(O)c3c(c(O)c1C2=O)C[C@@](O)(C(=O)CO)C[C@@H]3O[C@H]1C[C@H](N)[C@H](O)[C@H](C)O1	AGS	cell growth or viability, MTT	24 h	< 625 nM
COc1cc(/C=C2\SC(=O)NC2=O)ccc1OCc1ccc(Cl)cc1Cl	MEF	cell growth or viability, MTT	72 h	8600 nM
CC(=O)OCCOC(=O)[C@]1(C)CC[C@]2(C)CC[C@]3(C)C4=CC=C5C(=CC(=O)C(O)=C5C)[C@]4(C)CC[C@@]3(C)[C@@H]2C1	AGS	cell growth or viability, MTT	48 h	430 nM
O=C1NCCc2[nH]c(-c3ccncc3)cc21	EKVX	cell growth or viability		> 10000 nM
C=CC(=O)Nc1cc(Nc2nccc(-c3cn(C)c4ccccc34)n2)c(OC)cc1N(C)CCN(C)C	PC-9	cell growth or viability, ATP luminescence	72 h	4.3 nM
O=C(c1cc(Cc2n[nH]c(=O)c3ccccc23)ccc1F)N1CCN(C(=O)C2CC2)CC1	SK-OV-3	colony formation		7600 nM
CC1=C(O)C(=O)C=C2C1=CC=C1[C@@]2(C)CC[C@@]2(C)[C@@H]3C[C@](C)(C(=O)OCCO)CC[C@]3(C)CC[C@]12C	AGS	cell growth or viability, MTT	48 h	470 nM
CC(=O)Nc1nc(C)c(-c2csc(Nc3ccccc3)n2)s1	MEF	cell growth or viability, MTT	72 h	21400 nM
CC1=C(O)C(=O)C=C2C1=CC=C1[C@@]2(C)CC[C@@]2(C)[C@@H]3C[C@](C)(C(=O)OCCCN4C(=O)C5C=CC=CC5C4=O)CC[C@]3(C)CC[C@]12C (some centres unmarked)	AGS	cell growth or viability, MTT	48 h	370 nM
Cn1nnc2c(C(N)=O)ncn2c1=O	IMR-32	cell growth or viability		81600 nM
CCc1ccc(N2NC(=O)/C(=C/c3ccc(-c4ccc(S(=O)(=O)Nc5nccs5)cc4)o3)C2=O)cc1	MEF	cell growth or viability, MTT	72 h	50000 nM
CC1=C(O)C(=O)C=C2C1=CC=C1[C@@]2(C)CC[C@@]2(C)[C@@H]3C[C@](C)(C(=O)OCCCOc4ccccc4)CC[C@]3(C)CC[C@]12C	AGS	cell growth or viability, MTT	48 h	1360 nM
O=c1[nH]cc(S(=O)(=O)Nc2cccc(-c3nnc(-c4cccc(Cl)c4)o3)c2)c(=O)[nH]1	PC-9	cell growth or viability, MTT	24 h	1100 nM
CC(C)[C@H](N)c1nc2cc(-c3ccncc3F)sc2c(=O)[nH]1	SHP77	cell growth or viability, MTT		760 nM
CC1=C(O)C(=O)C=C2C1=CC=C1[C@@]2(C)CC[C@@]2(C)[C@@H]3C[C@](C)(C(=O)OCCCBr)CC[C@]3(C)CC[C@]12C	AGS	cell growth or viability, MTT	48 h	360 nM
CCCCN(CCCC)C(=O)c1ncn2c(=O)n(C)nnc12	U-87 MG	cell growth or viability, resazurin	7 days	27000 nM
COc1c(C)c(OS(=O)(=O)c2ccc3ccccc3c2)c(C)c(OS(=O)(=O)c2ccc3ccccc3c2)c1C(=O)/C=C/c1ccccc1	KKU-M213	cell growth or viability, SRB	72 h	> 50000 nM
